Experimental data taken from ChEMBL document CHEMBL3779840, “Discovery of 2-((3-Amino-4-methylphenyl)amino)-N-(2-methyl-5-(3-(trifluoromethyl)benzamido)phenyl)-4-(methylamino)pyrimidine-5-carboxamide (CHMFL-ABL-053) as a Potent, Selective, and Orally Available BCR-ABL/SRC/p38 Kinase Inhibitor for Chronic Myeloid Leukemia” (J Med Chem, 2016).
Calls of active or inactive are those of the source. No cut-off for these calls is given here.

Columns and labels:
[1] = biological target: Ephrin type-B receptor 6 (Homo sapiens) (UniProt O15197); experiment: Inhibition of partial length human wild type EPHB6 expressed in mammalian expression system assessed as residual activity at 1 uM relative to control
[2] = biological target: Tyrosine-protein kinase Blk (Homo sapiens) (UniProt P51451); settings: BaF3
[3] = Antiproliferative activity against mouse BA/F3 cells assessed as cell viability after 72 hrs by CellTiter-Glo or CCK-8 assay; assay type: cell-based, BaF3
[4] = Mean residence time (0 to infinity) in Sprague-Dawley rat at 1 mg/kg, iv; assay type: ADME, organism-based; settings: in vivo
MV4-11 = experiment: Antiproliferative activity against human MV4-11 cells assessed as cell viability after 72 hrs by CellTiter-Glo or CCK-8 assay; assay type: functional; settings: MV4-11, 72 h
[5] = Antiproliferative activity against human MOLM14 cells assessed as cell viability after 72 hrs by CellTiter-Glo or CCK-8 assay; assay type: functional; settings: MOLM-14, 72 h
[6] = AUC(0 to t) in Sprague-Dawley rat at 1 mg/kg, iv; assay type: ADME, organism-based; settings: in vivo
KU812 cell line = experiment: Induction of apoptosis in human KU812 cells assessed as increase in cleaved PARP level at 100 nM after 24 hrs by immunoblotting method; assay type: functional, cell-based
[7] = biological target: T1, Discoidin domain-containing receptor 2 (Homo sapiens) (UniProt Q16832); experiment: Inhibition of partial length human wild type DDR2 expressed in mammalian expression system assessed as residual activity at 1 uM relative to control
T1 sequence (whole entry): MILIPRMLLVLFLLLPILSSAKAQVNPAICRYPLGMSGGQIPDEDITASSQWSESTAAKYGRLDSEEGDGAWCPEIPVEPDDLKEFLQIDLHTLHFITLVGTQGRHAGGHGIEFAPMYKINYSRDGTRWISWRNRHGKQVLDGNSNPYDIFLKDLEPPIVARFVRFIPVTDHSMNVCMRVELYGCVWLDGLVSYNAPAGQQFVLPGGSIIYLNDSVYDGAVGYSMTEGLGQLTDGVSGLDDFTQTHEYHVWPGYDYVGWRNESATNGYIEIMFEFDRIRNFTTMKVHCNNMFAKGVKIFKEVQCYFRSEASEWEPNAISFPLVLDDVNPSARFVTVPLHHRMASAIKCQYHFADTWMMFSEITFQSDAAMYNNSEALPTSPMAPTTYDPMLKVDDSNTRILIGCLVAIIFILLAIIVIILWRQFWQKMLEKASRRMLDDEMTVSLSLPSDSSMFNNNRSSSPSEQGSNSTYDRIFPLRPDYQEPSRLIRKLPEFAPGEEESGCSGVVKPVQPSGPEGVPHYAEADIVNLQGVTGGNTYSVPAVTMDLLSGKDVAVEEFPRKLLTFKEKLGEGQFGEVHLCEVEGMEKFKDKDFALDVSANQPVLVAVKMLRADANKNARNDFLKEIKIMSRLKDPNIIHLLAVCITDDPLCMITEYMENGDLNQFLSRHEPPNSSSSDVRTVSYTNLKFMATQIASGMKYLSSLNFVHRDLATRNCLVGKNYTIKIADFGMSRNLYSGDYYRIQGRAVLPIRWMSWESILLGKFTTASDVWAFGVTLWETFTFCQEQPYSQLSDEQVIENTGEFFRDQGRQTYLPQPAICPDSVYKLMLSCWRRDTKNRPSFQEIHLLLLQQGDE

[8] = biological target: Proto-oncogene tyrosine-protein kinase Src (Homo sapiens, UniProt P12931); experiment: Inhibition of SRC phosphorylation in human MEG01 cells at 0.01 to 3 uM after 1 hr by immunoblotting method; assay type: cell-based; settings: MEG-01
Procedure, shortened: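 Cells were treated for 1 h at the indicated concentrations. Whole-cell lysates were then analysed by Western blot for phosphorylation of signalling proteins in the BCR-ABL pathway.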

[9] = biological target: T2, Mitogen-activated protein kinase 14 (Homo sapiens, UniProt Q16539); experiment: Inhibition of P38-alpha phosphorylation in human MEG01 cells at 0.01 to 3 uM after 1 hr by immunoblotting method; assay type: cell-based; settings: MEG-01
Procedure, shortened: (§1)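 KU812, K562 and MEG-01 cells were exposed to compound at the indicated concentrations for 1 h. Whole-cell lysates were then analysed by Western blot for phosphorylated signaling proteins.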

[10] = biological target: T3, Bcr/Abl fusion protein (Homo sapiens) (UniProt P00519+P11274); experiment: Inhibition of BCR/ABL in human MEG01 cells assessed as downregulation of Stat5 phosphorylation at […] site after 1 hr by immunoblotting method; assay type: cell-based; settings: MEG-01; procedure, shortened: as §1
[11] = Tmax in Sprague-Dawley rat at 1 mg/kg, iv; assay type: ADME, organism-based; settings: in vivo
[12] = Antiproliferative activity against human MEG01 cells assessed as cell viability after 72 hrs by CellTiter-Glo or CCK-8 assay; assay type: functional; settings: MEG-01, 72 h
[13] = Apparent volume of distribution in Sprague-Dawley rat at 1 mg/kg, iv; assay type: ADME, organism-based; settings: in vivo, read-out: Vd(app)
[14] = biological target: T2, Mitogen-activated protein kinase 14; experiment: Inhibition of full length recombinant GST-tagged human p38-alpha expressed in Escherichia coli
Procedure, shortened: (§2)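 IC50 values were determined with the Invitrogen SelectScreen biochemical kinase assay.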

[15] = biological target: T3, Bcr/Abl fusion protein (Homo sapiens); experiment: Inhibition of BCR/ABL in human K562 cells assessed as downregulation of ERK phosphorylation at Thr202/Tyr204 site after 1 hr by immunoblotting method; assay type: cell-based; procedure, shortened: as §1
K562 [16] = experiment: Antiproliferative activity against human K562 cells xenografted in nu/nu mouse at 25 and 50 mg/kg/day, qd administered through oral gavage measured after 16 days by hematoxylin/eosin staining-based assay; assay type: functional, organism-based
Procedure, shortened: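 Female nu/nu mice bore established K562 xenografts and received daily oral dosing at 25.0 or 50.0 mg/kg/d, or vehicle, starting when tumors reached 200 to 400 mm3, for 16 days. Groups had 5 animals; data are mean ± SEM. Tumor size and body weight were normalized to initial values, and final tumor weight was recorded. Tumor tissue was stained with HE, Ki-67 and TUNEL.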

[17] = biological target: Tyrosine-protein kinase ABL1 (Homo sapiens, UniProt P00519); experiment: Inhibition of full length recombinant human ABL1 expressed in Baculovirus expression system; procedure, shortened: as §2
[18] = biological target: Tyrosine-protein kinase Lck (Homo sapiens) (UniProt P06239); settings: BaF3
[19] = biological target: T2, Mitogen-activated protein kinase 14; experiment: Inhibition of P38-alpha phosphorylation in human KU812 cells at 0.01 to 3 uM after 1 hr by immunoblotting method; assay type: cell-based; procedure, shortened: as §1
K562 [20] = experiment: Induction of apoptosis in human K562 cells assessed as increase in cleaved caspase3 level at 100 nM after 48 hrs by immunoblotting method; assay type: functional, cell-based
Mus musculus = experiment: Toxicity in nu/nu mouse xenografted with K562 cells assessed as mortality at 25 and 50 mg/kg/day, qd administered through oral gavage for 16 days measured every day during compound dosing; assay type: organism-based; settings: in vivo, 384 h
Procedure, shortened: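 Female nu/nu mice carrying established K562 xenografts received oral treatment once daily at 25.0 or 50.0 mg/kg/d, or vehicle, starting when tumours reached 200 to 400 mm3. There were 5 animals per group and dosing lasted 16 days. Body weight was expressed relative to initial weight (set as 100%), and mortality was recorded. Data are given as mean ± SEM.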

[21] = biological target: T3, Bcr/Abl fusion protein (Homo sapiens); settings: BaF3

T2 sequence (Q16539 whole entry): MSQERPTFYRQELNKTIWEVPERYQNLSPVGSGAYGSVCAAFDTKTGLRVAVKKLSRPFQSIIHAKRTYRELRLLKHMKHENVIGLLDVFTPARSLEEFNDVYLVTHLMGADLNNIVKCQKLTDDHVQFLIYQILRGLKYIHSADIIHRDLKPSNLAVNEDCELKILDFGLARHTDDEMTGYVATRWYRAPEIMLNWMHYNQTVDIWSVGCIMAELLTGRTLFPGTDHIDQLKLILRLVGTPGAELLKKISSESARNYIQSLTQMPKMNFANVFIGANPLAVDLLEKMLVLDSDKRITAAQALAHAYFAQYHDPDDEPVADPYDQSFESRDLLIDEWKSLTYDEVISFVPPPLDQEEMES
T3 sequence (P00519 whole entry, looked up, the tested form may be a part): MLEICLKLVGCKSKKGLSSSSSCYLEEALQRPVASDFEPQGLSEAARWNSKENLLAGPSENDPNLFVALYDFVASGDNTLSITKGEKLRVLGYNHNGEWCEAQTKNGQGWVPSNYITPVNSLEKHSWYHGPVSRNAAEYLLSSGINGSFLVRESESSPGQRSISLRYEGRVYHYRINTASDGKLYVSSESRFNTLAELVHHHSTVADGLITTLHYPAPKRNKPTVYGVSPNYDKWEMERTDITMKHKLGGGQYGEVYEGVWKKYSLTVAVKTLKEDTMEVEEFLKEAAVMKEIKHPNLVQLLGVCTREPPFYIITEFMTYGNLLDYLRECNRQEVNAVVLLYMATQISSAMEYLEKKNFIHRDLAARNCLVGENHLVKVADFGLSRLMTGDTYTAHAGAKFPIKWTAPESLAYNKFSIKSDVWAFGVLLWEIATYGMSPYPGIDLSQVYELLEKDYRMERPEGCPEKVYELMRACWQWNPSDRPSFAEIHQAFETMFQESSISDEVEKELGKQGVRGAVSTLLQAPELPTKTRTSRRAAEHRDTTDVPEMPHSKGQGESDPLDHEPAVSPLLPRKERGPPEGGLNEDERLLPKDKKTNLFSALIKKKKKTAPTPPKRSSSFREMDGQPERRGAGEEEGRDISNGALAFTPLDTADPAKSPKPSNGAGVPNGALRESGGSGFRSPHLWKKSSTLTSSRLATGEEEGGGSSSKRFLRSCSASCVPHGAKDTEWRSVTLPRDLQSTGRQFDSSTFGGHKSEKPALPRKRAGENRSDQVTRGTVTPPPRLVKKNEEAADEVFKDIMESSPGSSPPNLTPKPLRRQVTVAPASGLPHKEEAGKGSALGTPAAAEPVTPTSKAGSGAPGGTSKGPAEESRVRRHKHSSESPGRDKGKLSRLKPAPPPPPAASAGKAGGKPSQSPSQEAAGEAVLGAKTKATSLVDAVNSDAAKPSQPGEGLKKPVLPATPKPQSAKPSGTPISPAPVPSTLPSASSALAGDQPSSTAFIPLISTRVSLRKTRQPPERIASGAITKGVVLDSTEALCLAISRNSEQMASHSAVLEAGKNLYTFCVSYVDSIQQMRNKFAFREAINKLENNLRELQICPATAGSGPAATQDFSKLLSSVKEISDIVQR
T3 sequence (P11274 whole entry, looked up, the tested form may be a part): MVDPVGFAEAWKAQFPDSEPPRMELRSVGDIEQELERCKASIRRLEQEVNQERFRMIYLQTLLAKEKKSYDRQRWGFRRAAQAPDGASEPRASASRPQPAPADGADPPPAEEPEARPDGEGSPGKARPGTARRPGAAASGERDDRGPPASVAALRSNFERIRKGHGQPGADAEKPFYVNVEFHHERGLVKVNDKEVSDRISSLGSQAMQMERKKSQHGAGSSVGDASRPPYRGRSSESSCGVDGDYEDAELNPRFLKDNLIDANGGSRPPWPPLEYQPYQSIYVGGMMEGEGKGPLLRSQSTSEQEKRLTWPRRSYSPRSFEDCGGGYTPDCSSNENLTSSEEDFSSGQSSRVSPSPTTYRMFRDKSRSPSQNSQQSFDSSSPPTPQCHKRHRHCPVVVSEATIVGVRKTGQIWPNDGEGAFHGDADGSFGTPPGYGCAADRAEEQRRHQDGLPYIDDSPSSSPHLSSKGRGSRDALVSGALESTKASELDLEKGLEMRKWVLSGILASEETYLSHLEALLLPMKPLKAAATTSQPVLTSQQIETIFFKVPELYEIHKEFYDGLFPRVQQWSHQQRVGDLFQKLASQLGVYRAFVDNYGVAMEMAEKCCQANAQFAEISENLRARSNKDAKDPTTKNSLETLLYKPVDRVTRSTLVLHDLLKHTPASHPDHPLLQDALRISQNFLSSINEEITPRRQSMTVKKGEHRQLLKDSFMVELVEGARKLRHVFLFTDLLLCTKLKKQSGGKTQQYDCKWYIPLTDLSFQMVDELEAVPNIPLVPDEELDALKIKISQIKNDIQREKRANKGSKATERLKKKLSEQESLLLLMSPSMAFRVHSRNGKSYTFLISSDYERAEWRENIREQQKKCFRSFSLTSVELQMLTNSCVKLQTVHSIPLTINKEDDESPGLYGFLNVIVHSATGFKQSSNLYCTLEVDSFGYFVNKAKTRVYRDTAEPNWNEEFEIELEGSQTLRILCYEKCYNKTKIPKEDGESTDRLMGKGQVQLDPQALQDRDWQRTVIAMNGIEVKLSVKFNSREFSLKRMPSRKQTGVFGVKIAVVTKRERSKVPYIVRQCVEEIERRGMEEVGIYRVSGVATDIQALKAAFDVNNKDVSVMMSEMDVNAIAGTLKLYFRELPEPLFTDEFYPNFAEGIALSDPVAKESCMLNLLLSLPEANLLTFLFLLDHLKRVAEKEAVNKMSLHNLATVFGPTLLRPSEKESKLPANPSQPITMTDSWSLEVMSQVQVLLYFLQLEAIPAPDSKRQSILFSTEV
Ephrin type-B receptor 6 (Homo sapiens), sequence (O15197 whole entry): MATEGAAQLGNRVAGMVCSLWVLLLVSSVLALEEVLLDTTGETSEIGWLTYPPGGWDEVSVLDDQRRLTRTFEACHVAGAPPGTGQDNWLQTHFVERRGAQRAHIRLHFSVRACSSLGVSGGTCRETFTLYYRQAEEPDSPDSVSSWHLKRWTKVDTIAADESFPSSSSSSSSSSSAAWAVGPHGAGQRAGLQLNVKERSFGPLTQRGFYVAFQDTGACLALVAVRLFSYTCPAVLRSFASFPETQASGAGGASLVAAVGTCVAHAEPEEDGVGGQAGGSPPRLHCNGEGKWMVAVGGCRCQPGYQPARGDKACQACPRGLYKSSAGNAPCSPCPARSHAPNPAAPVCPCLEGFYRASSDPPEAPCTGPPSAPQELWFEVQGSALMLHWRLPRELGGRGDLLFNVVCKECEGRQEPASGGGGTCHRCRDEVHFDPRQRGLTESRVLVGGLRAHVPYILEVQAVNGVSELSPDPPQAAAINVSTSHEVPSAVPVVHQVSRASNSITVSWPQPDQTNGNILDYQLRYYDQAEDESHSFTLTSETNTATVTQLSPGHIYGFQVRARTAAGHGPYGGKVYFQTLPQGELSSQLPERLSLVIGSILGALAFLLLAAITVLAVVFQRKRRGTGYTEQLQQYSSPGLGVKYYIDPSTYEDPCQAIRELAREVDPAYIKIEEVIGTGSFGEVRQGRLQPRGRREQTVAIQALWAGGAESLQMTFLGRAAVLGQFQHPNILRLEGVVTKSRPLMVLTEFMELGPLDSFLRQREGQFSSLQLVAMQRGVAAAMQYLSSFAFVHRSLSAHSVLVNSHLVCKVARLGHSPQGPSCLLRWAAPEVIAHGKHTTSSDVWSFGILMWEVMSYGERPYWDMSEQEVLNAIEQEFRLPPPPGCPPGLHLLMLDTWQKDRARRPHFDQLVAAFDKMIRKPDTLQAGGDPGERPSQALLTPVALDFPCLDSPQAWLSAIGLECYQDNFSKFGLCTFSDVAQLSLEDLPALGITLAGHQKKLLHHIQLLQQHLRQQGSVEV
Tyrosine-protein kinase Lck (Homo sapiens), sequence (P06239 2-509 limits assumed): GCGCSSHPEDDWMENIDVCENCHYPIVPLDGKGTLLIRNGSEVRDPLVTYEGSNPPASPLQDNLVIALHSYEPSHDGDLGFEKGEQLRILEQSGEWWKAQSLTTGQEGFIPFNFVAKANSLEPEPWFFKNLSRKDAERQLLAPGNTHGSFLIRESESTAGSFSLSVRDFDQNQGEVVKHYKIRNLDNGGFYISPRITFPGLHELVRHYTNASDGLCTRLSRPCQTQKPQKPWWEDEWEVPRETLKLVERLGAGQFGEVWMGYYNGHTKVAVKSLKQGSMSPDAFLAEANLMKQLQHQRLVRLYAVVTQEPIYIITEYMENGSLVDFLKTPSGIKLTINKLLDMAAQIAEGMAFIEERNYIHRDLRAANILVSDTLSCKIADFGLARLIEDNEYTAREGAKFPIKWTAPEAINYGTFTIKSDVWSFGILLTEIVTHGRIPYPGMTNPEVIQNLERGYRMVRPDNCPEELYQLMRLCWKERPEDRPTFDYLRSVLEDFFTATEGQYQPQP
Proto-oncogene tyrosine-protein kinase Src, sequence (P12931 2-536 limits assumed): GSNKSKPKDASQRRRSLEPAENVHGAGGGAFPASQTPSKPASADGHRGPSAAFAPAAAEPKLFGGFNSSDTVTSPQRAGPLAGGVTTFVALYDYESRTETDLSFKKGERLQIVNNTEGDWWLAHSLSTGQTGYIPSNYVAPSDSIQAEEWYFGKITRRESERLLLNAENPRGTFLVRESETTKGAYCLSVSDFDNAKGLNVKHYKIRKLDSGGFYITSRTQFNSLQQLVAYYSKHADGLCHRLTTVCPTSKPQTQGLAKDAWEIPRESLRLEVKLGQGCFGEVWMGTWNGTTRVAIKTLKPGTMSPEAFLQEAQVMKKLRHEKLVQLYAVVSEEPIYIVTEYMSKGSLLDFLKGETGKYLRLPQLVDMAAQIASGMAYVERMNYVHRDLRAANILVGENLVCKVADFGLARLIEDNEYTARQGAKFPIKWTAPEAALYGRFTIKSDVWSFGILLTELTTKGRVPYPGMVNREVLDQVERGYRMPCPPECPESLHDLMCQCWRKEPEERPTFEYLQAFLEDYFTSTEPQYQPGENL
Tyrosine-protein kinase ABL1, sequence (P00519 whole entry): as the sequence (P00519 whole entry, looked up, the tested form may be a part) above

CNc1nc(Nc2ccc(C)c(N)c2)ncc1C(=O)Nc1cc(NC(=O)c2cccc(C(F)(F)F)c2)ccc1C
Activity [1]: 0.95%
GI50 [2]: 1.1 µM
GI50 at 72 h [3]: > 10 µM
MRT inf [4]: 3.1 h
GI50 (MV4-11): 8 µM
GI50 [5]: > 10 µM
AUC(0-t) [6]: 636 ng·h/mL
Activity (KU812 cell line): Active
Activity [7]: 0%
inhibition [8]: inactive
inhibition [9]: Active
inhibition [10]: Dose-dependent effect
Tmax [11]: 1.2 min
GI50 [12]: 0.016 µM
Vd [13]: 6.03 L/kg
IC50 [14]: 0.062 µM
inhibition [15]: Dose-dependent effect
Activity (K562 [16]): Active
IC50 [17]: 0.07 µM
GI50 [18]: 0.6 µM
inhibition [19]: Active
Activity (K562 [20]): Active
Activity (Mus musculus): Non-toxic
GI50 [21]: 0.44 µM
